Laboratory results: ChEMBL document CHEMBL4184148 (Bioorg Med Chem Lett, 2017)

Columns and labels:
[1] = target: LIM domain kinase 2 (Homo sapiens) (UniProt P53671); assay: Binding affinity to wild-type human full length LIMK2 (M1 to P638 residues) expressed in Escherichia coli BL21 at 1 uM by Kinomescan method relative to control
In short: (§1)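 Run as one kinome-wide competition binding panel with each compound at a single fixed concentration. Results were plotted as a kinome-wide selectivity map.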

[2] = target: Serine/threonine-protein kinase Sgk1 (Homo sapiens) (UniProt O00141); assay: Binding affinity to wild-type human partial length SGK (I60 to L431 residues) expressed in HEK293 cells at 1 uM by Kinomescan method relative to control; format: cell-based
[3] = target: Ribosomal protein S6 kinase alpha-2 (Homo sapiens) (UniProt Q15349); assay: Binding affinity to wild-type human partial length N-terminal RSK2 kinase domain 1 (M1 to D394 residues) expressed in HEK293 cells at 1 uM by Kinomescan method relative to control; format: cell-based
Chain of Ribosomal protein S6 kinase alpha-2 (Homo sapiens) (Q15349 whole entry, the tested form may be a part): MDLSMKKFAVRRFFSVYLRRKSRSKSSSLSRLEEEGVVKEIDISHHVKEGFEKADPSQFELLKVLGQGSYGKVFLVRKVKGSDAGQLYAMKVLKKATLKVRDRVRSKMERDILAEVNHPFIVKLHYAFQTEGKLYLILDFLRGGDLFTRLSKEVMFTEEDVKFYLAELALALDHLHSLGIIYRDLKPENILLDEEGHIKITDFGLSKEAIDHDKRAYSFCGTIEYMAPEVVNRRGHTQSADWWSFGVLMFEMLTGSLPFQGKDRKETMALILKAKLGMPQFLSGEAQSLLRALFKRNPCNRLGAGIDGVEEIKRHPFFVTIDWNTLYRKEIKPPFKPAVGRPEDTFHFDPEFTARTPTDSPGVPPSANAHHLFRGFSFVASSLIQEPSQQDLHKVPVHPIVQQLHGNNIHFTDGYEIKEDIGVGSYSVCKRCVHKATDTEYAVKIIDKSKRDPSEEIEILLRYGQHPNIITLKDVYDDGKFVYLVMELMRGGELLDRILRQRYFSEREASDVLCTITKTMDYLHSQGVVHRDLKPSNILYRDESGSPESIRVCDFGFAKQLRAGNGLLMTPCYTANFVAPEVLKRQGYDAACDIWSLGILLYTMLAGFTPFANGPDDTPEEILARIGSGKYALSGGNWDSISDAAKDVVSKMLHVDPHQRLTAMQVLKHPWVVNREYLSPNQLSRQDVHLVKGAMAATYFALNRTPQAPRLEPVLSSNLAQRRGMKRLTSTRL

[4] = target: Protein-tyrosine kinase 6 (Homo sapiens) (UniProt Q13882); assay: Binding affinity to wild-type human partial length BRK (L166 to T451 residues) expressed in Escherichia coli BL21 at 1 uM by Kinomescan method relative to control
Chain of Protein-tyrosine kinase 6 (Homo sapiens) (Q13882 whole entry, looked up, the tested form may be a part): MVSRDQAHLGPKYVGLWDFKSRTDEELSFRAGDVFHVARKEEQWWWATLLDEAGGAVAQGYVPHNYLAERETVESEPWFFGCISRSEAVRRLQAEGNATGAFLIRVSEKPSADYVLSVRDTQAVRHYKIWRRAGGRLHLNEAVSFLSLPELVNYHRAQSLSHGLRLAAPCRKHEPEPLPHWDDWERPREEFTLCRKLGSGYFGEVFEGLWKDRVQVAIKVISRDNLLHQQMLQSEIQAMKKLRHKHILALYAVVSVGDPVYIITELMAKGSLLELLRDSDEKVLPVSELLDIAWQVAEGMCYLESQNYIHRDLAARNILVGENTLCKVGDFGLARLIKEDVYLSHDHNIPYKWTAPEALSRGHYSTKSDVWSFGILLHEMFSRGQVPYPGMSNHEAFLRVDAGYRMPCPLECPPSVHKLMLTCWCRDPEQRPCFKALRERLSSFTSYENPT

[5] = target: Mitogen-activated protein kinase kinase kinase 19 (Homo sapiens) (UniProt Q56UN5); assay: Binding affinity to wild-type human partial length YSK4 (T1019 to H1328 residues) expressed in HEK293 cells at 1 uM by Kinomescan method relative to control; format: cell-based
Chain of Mitogen-activated protein kinase kinase kinase 19 (Homo sapiens) (Q56UN5 whole entry, the tested form may be a part): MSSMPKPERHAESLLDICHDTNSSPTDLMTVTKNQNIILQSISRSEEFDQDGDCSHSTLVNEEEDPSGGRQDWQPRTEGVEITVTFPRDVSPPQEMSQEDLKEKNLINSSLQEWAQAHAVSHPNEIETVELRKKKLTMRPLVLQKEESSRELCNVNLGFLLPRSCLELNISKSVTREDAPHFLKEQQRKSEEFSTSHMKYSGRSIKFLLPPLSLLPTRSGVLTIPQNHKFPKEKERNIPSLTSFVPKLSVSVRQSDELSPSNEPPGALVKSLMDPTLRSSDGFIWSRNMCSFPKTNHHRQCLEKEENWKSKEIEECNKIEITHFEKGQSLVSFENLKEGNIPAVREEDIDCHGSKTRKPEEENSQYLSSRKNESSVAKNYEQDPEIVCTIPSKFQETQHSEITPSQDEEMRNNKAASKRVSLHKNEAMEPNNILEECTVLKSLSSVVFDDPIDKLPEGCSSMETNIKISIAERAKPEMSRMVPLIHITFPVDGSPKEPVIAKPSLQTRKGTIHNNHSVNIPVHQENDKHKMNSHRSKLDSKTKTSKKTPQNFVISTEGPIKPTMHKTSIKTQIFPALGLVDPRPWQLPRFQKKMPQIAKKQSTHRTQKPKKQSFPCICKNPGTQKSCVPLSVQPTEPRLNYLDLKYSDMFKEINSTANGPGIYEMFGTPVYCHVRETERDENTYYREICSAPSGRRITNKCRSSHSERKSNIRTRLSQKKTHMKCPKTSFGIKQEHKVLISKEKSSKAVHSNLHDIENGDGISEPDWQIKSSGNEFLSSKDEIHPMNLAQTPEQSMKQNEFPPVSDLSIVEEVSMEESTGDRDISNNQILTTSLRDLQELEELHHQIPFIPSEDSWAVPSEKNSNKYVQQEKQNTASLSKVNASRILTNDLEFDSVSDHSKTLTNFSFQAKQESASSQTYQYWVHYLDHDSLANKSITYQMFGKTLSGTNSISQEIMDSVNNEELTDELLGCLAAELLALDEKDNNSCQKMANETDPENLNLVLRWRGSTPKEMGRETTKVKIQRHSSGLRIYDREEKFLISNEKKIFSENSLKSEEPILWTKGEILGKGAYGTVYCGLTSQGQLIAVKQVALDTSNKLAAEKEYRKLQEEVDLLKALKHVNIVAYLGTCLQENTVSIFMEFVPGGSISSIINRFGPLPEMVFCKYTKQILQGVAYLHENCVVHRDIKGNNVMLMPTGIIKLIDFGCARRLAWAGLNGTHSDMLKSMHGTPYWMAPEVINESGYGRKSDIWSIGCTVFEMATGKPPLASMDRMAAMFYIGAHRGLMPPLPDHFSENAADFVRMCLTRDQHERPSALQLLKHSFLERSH

[6] = target: Serine/threonine-protein kinase Nek7 (Homo sapiens) (UniProt Q8TDX7); assay: Binding affinity to wild-type human full length NEK7 (M1 to S302 residues) expressed in Escherichia coli BL21 at 1 uM by Kinomescan method relative to control
Chain of Serine/threonine-protein kinase Nek7 (Homo sapiens) (Q8TDX7 whole entry, looked up, the tested form may be a part): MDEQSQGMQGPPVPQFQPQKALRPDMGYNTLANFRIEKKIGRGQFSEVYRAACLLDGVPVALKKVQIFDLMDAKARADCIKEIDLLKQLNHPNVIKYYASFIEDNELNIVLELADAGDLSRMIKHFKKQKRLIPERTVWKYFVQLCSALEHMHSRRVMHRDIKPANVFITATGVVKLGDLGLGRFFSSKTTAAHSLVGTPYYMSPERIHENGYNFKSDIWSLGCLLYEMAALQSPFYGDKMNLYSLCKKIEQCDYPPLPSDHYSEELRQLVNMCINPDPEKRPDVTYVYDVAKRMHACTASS
In short: (§2)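 Kinome-wide competition binding panel run by an outside provider, with each compound tested at a single concentration. Activity is read against the kinase panel.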

[7] = target: Phosphatidylinositol 4-phosphate 5-kinase type-1 gamma (Homo sapiens) (UniProt O60331); assay: Binding affinity to wild-type human partial length PIP5K1C (M1 to T668 residues) expressed in HEK293 cells at 1 uM by Kinomescan method relative to control; format: cell-based
[8] = target: Mitotic checkpoint serine/threonine-protein kinase BUB1 (Homo sapiens) (UniProt O43683); assay: Binding affinity to wild-type human partial length BUB1 (Q724 to K1085 residues) expressed in HEK293 cells at 1 uM by Kinomescan method relative to control; format: cell-based
[9] = target: Mitogen-activated protein kinase 15 (Homo sapiens) (UniProt Q8TD08); assay: Binding affinity to wild-type human partial length ERK8 (M1 to P437 residues) expressed in Escherichia coli BL21 at 1 uM by Kinomescan method relative to control
[10] = target: Tyrosine-protein kinase JAK1 (Homo sapiens) (UniProt P23458); assay: Binding affinity to wild-type human partial length JAK1 JH1 catalytic domain (V856 to K1154 residues) expressed in Escherichia coli BL21 at 1 uM by Kinomescan method relative to control
[11] = target: Serine/threonine-protein kinase D3 (Homo sapiens) (UniProt O94806); assay: Binding affinity to wild-type human partial length PRKD3 (S543 to E863 residues) expressed in Escherichia coli BL21 at 1 uM by Kinomescan method relative to control
Chain of Serine/threonine-protein kinase D3 (Homo sapiens) (O94806 whole entry, the tested form may be a part): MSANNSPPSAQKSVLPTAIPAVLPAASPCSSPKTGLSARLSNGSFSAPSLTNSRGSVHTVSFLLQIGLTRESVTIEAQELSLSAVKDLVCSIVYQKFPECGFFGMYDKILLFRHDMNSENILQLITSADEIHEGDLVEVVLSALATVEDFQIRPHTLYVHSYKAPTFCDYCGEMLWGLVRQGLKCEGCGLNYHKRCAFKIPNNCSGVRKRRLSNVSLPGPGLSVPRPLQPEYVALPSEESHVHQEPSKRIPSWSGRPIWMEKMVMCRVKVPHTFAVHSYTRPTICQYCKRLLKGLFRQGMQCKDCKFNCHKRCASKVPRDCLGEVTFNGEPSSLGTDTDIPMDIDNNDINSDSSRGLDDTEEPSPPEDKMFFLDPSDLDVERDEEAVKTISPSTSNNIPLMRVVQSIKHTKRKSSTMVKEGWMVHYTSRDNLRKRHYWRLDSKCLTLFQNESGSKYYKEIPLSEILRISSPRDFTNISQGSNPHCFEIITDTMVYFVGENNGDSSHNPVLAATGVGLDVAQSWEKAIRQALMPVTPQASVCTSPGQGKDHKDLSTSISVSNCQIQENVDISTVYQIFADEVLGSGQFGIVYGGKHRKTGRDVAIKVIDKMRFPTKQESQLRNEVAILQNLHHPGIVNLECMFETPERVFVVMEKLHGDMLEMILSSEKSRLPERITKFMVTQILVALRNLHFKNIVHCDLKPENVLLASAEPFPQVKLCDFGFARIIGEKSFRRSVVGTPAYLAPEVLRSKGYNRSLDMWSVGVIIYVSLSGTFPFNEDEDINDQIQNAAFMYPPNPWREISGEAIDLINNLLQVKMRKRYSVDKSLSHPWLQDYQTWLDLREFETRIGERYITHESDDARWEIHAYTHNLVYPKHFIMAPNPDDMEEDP

Aurora kinase A = target: T1, Aurora kinase A (Homo sapiens, UniProt O14965); assay: Inhibition of Aurora A auto-phosphorylation in human HCT116 cells after 4 hrs by Western blot analysis; format: cell-based
T1 sequence (O14965 whole entry): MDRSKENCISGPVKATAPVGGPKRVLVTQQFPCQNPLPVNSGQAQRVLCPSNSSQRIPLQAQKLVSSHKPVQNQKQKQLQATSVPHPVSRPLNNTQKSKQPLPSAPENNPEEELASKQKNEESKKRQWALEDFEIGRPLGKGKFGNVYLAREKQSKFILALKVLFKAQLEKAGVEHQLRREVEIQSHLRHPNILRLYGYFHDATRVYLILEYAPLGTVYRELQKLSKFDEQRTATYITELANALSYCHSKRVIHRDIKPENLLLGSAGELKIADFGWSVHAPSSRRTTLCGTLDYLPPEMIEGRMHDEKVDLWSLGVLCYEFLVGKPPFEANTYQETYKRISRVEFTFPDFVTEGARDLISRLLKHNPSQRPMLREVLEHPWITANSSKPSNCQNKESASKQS
In short: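 Cells treated with compound in dose response for 4 h. Phospho-Aurora A (auto-phosphorylation) read by western blot. EC50 derived from dose-response curves over three replicate experiments.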

[12] = target: ALK tyrosine kinase receptor (Homo sapiens) (UniProt Q9UM73); assay: Binding affinity to wild-type human partial length ALK (I1088 to E1409 residues) expressed in HEK293 cells at 1 uM by Kinomescan method relative to control; format: cell-based
[13] = target: Serine/threonine-protein kinase NLK (Homo sapiens) (UniProt Q9UBE8); assay: Binding affinity to wild-type human full length NLK (M13 to E527 residues) expressed in Escherichia coli BL21 at 1 uM by Kinomescan method relative to control; in short: as §2
[14] = target: Tyrosine-protein kinase HCK (Homo sapiens) (UniProt P08631); assay: Binding affinity to wild-type human full length HCK (M22 to P526 residues) expressed in Escherichia coli BL21 at 1 uM by Kinomescan method relative to control; in short: as §1
[15] = target: Homeodomain-interacting protein kinase 4 (Homo sapiens) (UniProt Q8NE63); assay: Binding affinity to wild-type human partial length HIPK4 (M1 to V384 residues) expressed in Escherichia coli BL21 at 1 uM by Kinomescan method relative to control
Chain of Homeodomain-interacting protein kinase 4 (Homo sapiens) (Q8NE63 whole entry, the tested form may be a part): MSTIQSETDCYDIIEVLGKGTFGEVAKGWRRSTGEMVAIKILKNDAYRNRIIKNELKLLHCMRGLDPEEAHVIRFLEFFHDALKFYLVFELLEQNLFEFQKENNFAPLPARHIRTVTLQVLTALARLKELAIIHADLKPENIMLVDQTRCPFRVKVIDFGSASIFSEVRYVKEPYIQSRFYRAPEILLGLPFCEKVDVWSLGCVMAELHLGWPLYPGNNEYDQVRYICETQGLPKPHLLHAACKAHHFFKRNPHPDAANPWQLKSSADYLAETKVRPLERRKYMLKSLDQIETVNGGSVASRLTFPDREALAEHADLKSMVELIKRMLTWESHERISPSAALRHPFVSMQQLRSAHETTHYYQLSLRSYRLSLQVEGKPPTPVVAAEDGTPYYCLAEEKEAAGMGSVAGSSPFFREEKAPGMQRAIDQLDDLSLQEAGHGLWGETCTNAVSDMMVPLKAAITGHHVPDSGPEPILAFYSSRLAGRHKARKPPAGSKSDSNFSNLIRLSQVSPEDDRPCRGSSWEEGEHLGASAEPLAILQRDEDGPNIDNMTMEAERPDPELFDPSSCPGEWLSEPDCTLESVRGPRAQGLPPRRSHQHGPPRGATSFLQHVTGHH

[16] = tested on: Fibroblast growth factor receptor 3 (Homo sapiens), P22607 [G697C]; assay: Binding affinity to human partial length FGFR3 G697C mutant (R442 to S771 residues) expressed in Escherichia coli BL21 at 1 uM by Kinomescan method relative to control
[17] = target: Serine/threonine-protein kinase SIK1 (Homo sapiens) (UniProt P57059); assay: Binding affinity to wild-type human partial length SIK (M1 to Y304 residues) expressed in Escherichia coli BL21 at 1 uM by Kinomescan method relative to control
[18] = target: Myosin-IIIb (Homo sapiens) (UniProt Q8WXR4); assay: Binding affinity to wild-type human partial length MYO3B (M1 to D357 residues) expressed in Escherichia coli BL21 at 1 uM by Kinomescan method relative to control
[19] = target: Dual specificity mitogen-activated protein kinase kinase 5 (Homo sapiens) (UniProt Q13163); assay: Binding affinity to wild-type human partial length MEK5 (L98 to P448 residues) expressed in HEK293 cells at 1 uM by Kinomescan method relative to control; format: cell-based
[20] = target: Activin receptor type-1B (Homo sapiens) (UniProt P36896); assay: Binding affinity to wild-type human ACVR1B (S187 to I505 residues) expressed in Escherichia coli BL21 at 1 uM by Kinomescan method relative to control
[21] = target: NUAK family SNF1-like kinase 1 (Homo sapiens) (UniProt O60285); assay: Binding affinity to wild-type human partial length ARK5 (E25 to I332 residues) expressed in Escherichia coli BL21 at 1 uM by Kinomescan method relative to control; in short: as §2

Chain of LIM domain kinase 2 (Homo sapiens) (P53671 whole entry, looked up, the tested form may be a part): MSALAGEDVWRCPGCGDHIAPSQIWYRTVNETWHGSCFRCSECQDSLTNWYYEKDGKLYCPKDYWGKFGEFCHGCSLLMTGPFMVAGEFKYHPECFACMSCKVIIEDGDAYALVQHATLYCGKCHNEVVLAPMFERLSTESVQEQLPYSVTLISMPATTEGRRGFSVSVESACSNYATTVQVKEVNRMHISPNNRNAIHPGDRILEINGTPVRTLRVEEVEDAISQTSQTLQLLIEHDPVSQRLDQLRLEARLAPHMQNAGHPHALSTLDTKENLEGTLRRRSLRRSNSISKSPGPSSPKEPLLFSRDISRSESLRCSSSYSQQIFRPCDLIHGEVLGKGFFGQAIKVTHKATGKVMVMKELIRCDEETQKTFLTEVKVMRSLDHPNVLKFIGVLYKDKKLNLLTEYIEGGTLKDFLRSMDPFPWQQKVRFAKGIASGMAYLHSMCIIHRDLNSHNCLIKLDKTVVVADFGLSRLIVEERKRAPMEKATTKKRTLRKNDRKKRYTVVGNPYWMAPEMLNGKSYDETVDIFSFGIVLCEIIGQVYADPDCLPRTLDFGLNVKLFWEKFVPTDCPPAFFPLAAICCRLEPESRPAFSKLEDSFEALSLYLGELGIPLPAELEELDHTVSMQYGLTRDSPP

CCC(=O)Nc1ccc(C(=O)Nc2ccc(Nc3ncc4c(n3)N(C)c3ccc(C)cc3C(=O)N4C)cc2)cc1
Activity [1]: 89% | Activity [2]: 79% | Activity [3]: 66% | Activity [4]: 100% | Activity [5]: 77% | Activity [6]: 95% | Activity [7]: 88% | Activity [8]: 98% | Activity [9]: 94% | Activity [10]: 86% | Activity [11]: 81% | EC50 (Aurora kinase A): 38 nM | Activity [12]: 83% | Activity [13]: 100% | Activity [14]: 74% | Activity [15]: 95% | Activity [16]: 95% | Activity [17]: 81% | Activity [18]: 100% | Activity [19]: 90% | Activity [20]: 100% | Activity [21]: 85%

C=CC(=O)Nc1ccc(C(=O)Nc2ccc(Nc3ncc4c(n3)N(C)c3ccc(C)cc3C(=O)N4C)cc2)cc1
Activity [1]: 100% | Activity [2]: 100% | Activity [3]: 82% | Activity [4]: 99% | Activity [5]: 72% | Activity [6]: 100% | Activity [7]: 98% | Activity [8]: 95% | Activity [9]: 96% | Activity [10]: 96% | Activity [11]: 90% | EC50 (Aurora kinase A): 5.8 nM | Activity [12]: 100% | Activity [13]: 81% | Activity [14]: 100% | Activity [15]: 95% | Activity [16]: 93% | Activity [17]: 95% | Activity [18]: 100% | Activity [19]: 99% | Activity [20]: 85% | Activity [21]: 84%
